The pIC50 is the IC50 on a negative log10 scale, so that one unit is a factor of ten.

From ChEMBL document CHEMBL2010771, “Studies toward novel peptidomimetic inhibitors of thioredoxin-thioredoxin reductase system” (J Med Chem, 2012) come the findings set out here.

pIC50: −log10 of the molar value. Calls of active or inactive are those of the source. The rule behind the calls is not given here.

The first data set deals with Mus musculus. The data set is described as follows: Toxicity in mouse EMT6 cells allografted BALB/c mouse assessed as change in body weight at 14 mg/kg, ip qd for 7 days measured on day 5. Also on record: dose 14 mg/kg, route intraperitoneal. The class given is organism-based. The following applies: in vivo, 168 h. The procedure, abridged: (§1)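 BALB/c mice, 8−12 weeks old, inoculated sc with 3.5 × 10^5 EMT6 cells into the depilated right thigh. Intraperitoneal dosing in DMSO began on day 7, when tumors reached a longer diameter of 5−7 mm, and was given daily. Controls received ip DMSO. Tumor volume was followed by calipers as longer × shorter²/2. Survival and body weight were monitored.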
Consider `CCC(C)SSc1ncc[nH]1` (stereo unspecified) [PX-12], for which the Activity entry is “Toxic”.

System in another data set: not listed separately
The data set is described as follows: Cytotoxicity against human PBMC cells after 72 hrs by XTT assay. It is filed as cell-based. Particulars: read-out: LD50. In outline:
(§2)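 hPBMC were isolated from healthy donors on Histopaque 1077 and kept in RPMI. Bone marrow came from female BALB/c mice and was cultured in Iscove's medium with 10% FBS and 100 U IL-3. After compound exposure, cells got XTT at 0.3 mg/mL for 4 h, read at A490 against 690 nm. Viability is % of DMSO controls; n ≥ 3.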
As to `CCC(C)SSc1ncc[nH]1` (stereo unspecified) [PX-12], the CC50 at 72 h was above 25 µM.

System in the next data set: not listed separately
The data set is described as follows: Cytotoxicity against mouse MEF cells. The class given is cell-based. The following applies: read-out: LD50 (the source's name). In outline:
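Fibroblasts came from BALB/c embryos at E13.5 by 0.2% trypsin digestion at 37 °C for 10 min and were cultured in DMEM. Viability is % of solvent controls with DMSO ≤1%; n ≥ 3.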
As to `CCC(C)SSc1ncc[nH]1` (stereo unspecified) [PX-12], the CC50 stood at 2.7 µM.

A further data set concerns Raji. In words: Induction of Trx mRNA expression in human Raji cells at 5 to 10 uM after 4 to 24 hrs by RT-PCR analysis. The class given is functional, cell-based.
Conditions: not given
Turning to `CCC(C)SSc1ncc[nH]1` (stereo unspecified) [PX-12], the result was Active.

System in the next data set: not listed separately
The data set is described as follows: Cytotoxicity against mouse bone marrow cells after 72 hrs by XTT assay. It is filed as cell-based, Bone marrow cell. Particulars: read-out: LD50. The procedure, abridged: as §2
As to `CCC(C)SSc1ncc[nH]1` (stereo unspecified) [PX-12], the CC50 at 72 h was above 12.5 µM.

A further data set has as its system K562. The data set is described as follows: Cytotoxicity against human K562 cells after 72 hrs by MTT assay. It is filed as functional. The following applies: K562, 72 h, read-out: LD50 (the source's name). The procedure, abridged:
(§3)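 Suspension cells were grown in RPMI-1640 with 10% heat-inactivated FBS and exposed to compound for 72 h with DMSO ≤1%. MTT (5 mg/mL solution) was added for 4 h, then plates were centrifuged, cells lysed in DMSO and read at A570. Viability is % of solvent controls, background-corrected; n ≥ 3.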
(Tetrazolium assays rely on reduction of a dye to a coloured formazan, in cell work by metabolically active cells.)
As for `CCC(C)SSc1ncc[nH]1` (stereo unspecified) [PX-12], the CC50 turned out to be 5.5 µM.

Another data set relates to T-24. In words: Cytotoxicity against human T24 cells after 72 hrs by crystal violet staining. It is filed as functional. The following applies: T-24, 72 h, read-out: LD50 (the source's name).
In the case of `CCC(C)SSc1ncc[nH]1` (stereo unspecified) [PX-12], the CC50 was determined as 4.6 µM.

Another data set relates to Raji. In words: Cytotoxicity against human Raji cells after 72 hrs by MTT assay. The class given is functional. Particulars: read-out: LD50 (the source's name). In outline:
as §3
Consider `CCC(C)SSc1ncc[nH]1` (stereo unspecified) [PX-12], for which the CC50 amounted to 8.8 µM.

A further data set relates to Ramos. The data set is described as follows: Cytotoxicity against human Ramos cells after 72 hrs by MTT assay. It is filed as functional. Particulars: read-out: LD50 (the source's name). The procedure, abridged: as §3
For the molecule `CCC(C)SSc1ncc[nH]1` (stereo unspecified) [PX-12], the CC50 is 3.4 µM.

System in another data set: not listed separately
The data set is described as follows: Cytotoxicity against mouse PancO2 cells after 72 hrs by crystal violet staining. Particulars: read-out: LD50 (the source's name). It is filed as functional.
Regarding `CCC(C)SSc1ncc[nH]1` (stereo unspecified) [PX-12], the CC50 stood at 3.9 µM.
On the same count and under the same terms, to `C=C(COS(=O)(=O)c1ccc(C)cc1)C(=O)N(Cc1ccccc1)[C@@H](CC(C)C)C(=O)NCC(=O)OCc1ccccc1` belongs above 50 µM; to `C=C(COC(=O)c1c(Cl)cccc1Cl)C(=O)OC`, above 25 µM.
For `C=C(CBr)C(=O)N(Cc1ccccc1)[C@@H](CC(C)C)C(=O)NCC(=O)OCc1ccccc1`, the CC50 is above 50 µM.
For `C=C(C)C(=O)N(Cc1ccccc1)[C@@H](CC(C)C)C(=O)NCC(=O)OCc1ccccc1`, the CC50 was above 50 µM.
On the same count and under the same terms, the value for `C=C(CI)C(=O)N(Cc1ccccc1)[C@@H](CC(C)C)C(=O)NCC(=O)OCc1ccccc1` was above 50 µM; that for `C=C(CBr)C(=O)OC` [METHYL BROMOMETHYL ACRYLATE] was above 50 µM.
For the molecule `C=C(CBr)C(=O)N(Cc1ccc(OC)cc1OC)[C@@H](CC(C)C)C(=O)NCC(=O)OCC`, the CC50 is above 50 µM.
Consider `COC(=O)C(CBr)CBr`, for which the CC50 was above 50 µM.
As for `C=C(CBr)C(=O)N[C@@H](CC(C)C)C(=O)NCC(=O)OCC`, the CC50 was above 50 µM.
With `C=C(COC(=O)c1c(Cl)cccc1Cl)C(=O)N[C@@H](CC(C)C)C(=O)NCC(=O)OCC`, the CC50 is 3 µM.
On to `C=C(COC(=O)c1c(C(F)(F)F)cccc1C(F)(F)F)C(=O)OC`, for which the CC50 was above 25 µM.

System in another data set: not listed separately
The data set is described as follows: Inhibition of human recombinant Trx1/TrxR assessed as reduction in number of free thiols from reduced insulin after 30 mins by insulin reduction assay.
Conditions: not given
In outline:
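At least seven compound concentrations. Incubated 30 min at 37 °C, stopped with 8 mM DTNB in 8 M guanidine HCl, A412. IC50 from four-parameter logistic fit. Triplicates, mean ± SD, n ≥ 3.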
In the case of `CCC(C)SSc1ncc[nH]1` (stereo unspecified) [PX-12], the pIC50 is 4.91.
For `C=C(COS(=O)(=O)c1ccc(C)cc1)C(=O)N(Cc1ccccc1)[C@@H](CC(C)C)C(=O)NCC(=O)OCc1ccccc1`, the pIC50 was 4.65.
On the same count and under the same terms, the value for `Cc1ccc(S(=O)(=O)OCC(COS(=O)(=O)c2ccc(C)cc2)C(=O)N(Cc2ccccc2)[C@@H](CC(C)C)C(=O)NCC(=O)OCc2ccccc2)cc1` was below 4.30; that for `COC(=O)C(C)(CBr)CBr` was below 4.30.
With `C=C(COC(=O)c1c(Cl)cccc1Cl)C(=O)OC`, the pIC50 is 6.70.
`CC(C)C[C@@H](C(=O)NCC(=O)OCc1ccccc1)N(Cc1ccccc1)C(=O)C(CI)CI`: the pIC50 was below 4.30.
Turning to `C=C(CBr)C(=O)N(Cc1ccccc1)[C@@H](CC(C)C)C(=O)NCC(=O)OCc1ccccc1`, the pIC50 is 5.00.
Regarding `C=C(C)C(=O)N(Cc1ccccc1)[C@@H](CC(C)C)C(=O)NCC(=O)OCc1ccccc1`, the negative-log IC50 (pIC50) is below 4.30.
Same read-out and setting: the value for `C=C(CI)C(=O)N(Cc1ccccc1)[C@@H](CC(C)C)C(=O)NCC(=O)OCc1ccccc1` was 5.41; that for `CC(C)C[C@@H](C(=O)NCC(=O)OCc1ccccc1)N(Cc1ccccc1)C(=O)C(CBr)CBr` was below 4.30; that for `C=C(CBr)C(=O)OC` [METHYL BROMOMETHYL ACRYLATE] was 6.36.
With `C=C(CBr)C(=O)N(Cc1ccc(OC)cc1OC)[C@@H](CC(C)C)C(=O)NCC(=O)OCC`, the pIC50 is 5.05.
On the same count and under the same terms, to `COC(=O)C(CBr)CBr` belongs 5.92; to `C=C(CBr)C(=O)N[C@@H](CC(C)C)C(=O)NCC(=O)OCC`, 5.62.
As to `C=C(COC(=O)c1c(Cl)cccc1Cl)C(=O)N[C@@H](CC(C)C)C(=O)NCC(=O)OCC`, the pIC50 was 5.52.
Turning to `C=C(COC(=O)c1c(C(F)(F)F)cccc1C(F)(F)F)C(=O)OC`, the negative-log IC50 (pIC50) is 6.40.

System in a further data set: not listed separately
The data set is described as follows: Chemical stability of the compound. The class given is physicochemical.
Conditions: not given
On to `C=C(COC(=O)c1c(Cl)cccc1Cl)C(=O)OC`, for which the Stability entry is on record as “Unstable”.
As for `C=C(COC(=O)c1c(C(F)(F)F)cccc1C(F)(F)F)C(=O)OC`, the Stability result is given as “Unstable”.

For a further data set, the system named is Mus musculus. In words: Toxicity in mouse EMT6 cells allografted BALB/c mouse assessed as mortality at 14 mg/kg, ip qd for 7 days measured on day 5. Particulars: in vivo, 168 h. The class given is organism-based. Also on record: dose 14 mg/kg, route intraperitoneal. In outline:
as §1
With `CCC(C)SSc1ncc[nH]1` (stereo unspecified) [PX-12], the Activity entry is reported as “Toxic”.

System in another data set: not listed separately
The data set is described as follows: Solubility of the compound in biological media. It is filed as ADME.
Conditions: not given
As for `C=C(COC(=O)c1c(Cl)cccc1Cl)C(=O)N[C@@H](CC(C)C)C(=O)NCC(=O)OCC`, the solubility entry is reported as “Insoluble”.

System in the next data set: not listed separately
In words: Cytotoxicity against mouse B78 cells after 72 hrs by crystal violet staining. The class given is functional. The following applies: B78, 72 h, read-out: LD50 (the source's name).
For `CCC(C)SSc1ncc[nH]1` (stereo unspecified) [PX-12], the CC50 was found to be 5 µM.

In the next data set the test system is EMT6. In words: Cytotoxicity against mouse EMT6 cells after 72 hrs by crystal violet staining. It is filed as functional. The following applies: EMT6, 72 h, read-out: LD50 (the source's name).
Turning to `CCC(C)SSc1ncc[nH]1` (stereo unspecified) [PX-12], the CC50 came to 11.6 µM.
In the case of `C=C(COS(=O)(=O)c1ccc(C)cc1)C(=O)N(Cc1ccccc1)[C@@H](CC(C)C)C(=O)NCC(=O)OCc1ccccc1`, the CC50 is above 50 µM.
Same read-out and setting: to `C=C(COC(=O)c1c(Cl)cccc1Cl)C(=O)OC` belongs above 25 µM.
Consider `C=C(CBr)C(=O)N(Cc1ccccc1)[C@@H](CC(C)C)C(=O)NCC(=O)OCc1ccccc1`, for which the CC50 is above 50 µM.
Still for that read-out and setting: to `C=C(C)C(=O)N(Cc1ccccc1)[C@@H](CC(C)C)C(=O)NCC(=O)OCc1ccccc1` belongs above 50 µM.
On to `C=C(CI)C(=O)N(Cc1ccccc1)[C@@H](CC(C)C)C(=O)NCC(=O)OCc1ccccc1`, for which the CC50 is above 50 µM.
Still for that read-out and setting: to `C=C(CBr)C(=O)OC` [METHYL BROMOMETHYL ACRYLATE] belongs above 50 µM.
In the case of `C=C(CBr)C(=O)N(Cc1ccc(OC)cc1OC)[C@@H](CC(C)C)C(=O)NCC(=O)OCC`, the CC50 is above 50 µM.
Consider `COC(=O)C(CBr)CBr`, for which the CC50 was above 50 µM.
Consider `C=C(CBr)C(=O)N[C@@H](CC(C)C)C(=O)NCC(=O)OCC`, for which the CC50 is above 25 µM.
As for `C=C(COC(=O)c1c(Cl)cccc1Cl)C(=O)N[C@@H](CC(C)C)C(=O)NCC(=O)OCC`, the CC50 was found to be 5.5 µM.
Take `C=C(COC(=O)c1c(C(F)(F)F)cccc1C(F)(F)F)C(=O)OC`: the CC50 is above 25 µM.

For the next data set, the system named is Raji. The data set is described as follows: Induction of Trx protein expression in human Raji cells at 10 to 20 uM after 4 to 8 hrs by Western blot analysis. It is filed as functional, cell-based.
Conditions: not given
The procedure, abridged: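 Raji cells exposed to compound for 4 and 8 h, washed and lysed in 0.1% NP40 with protease inhibitors. Equal protein (BCA) run on 15% SDS-PAGE and blotted to nitrocellulose, blocked in TBST with 5% BSA. Probed overnight with rabbit anti-thioredoxin and mouse anti-tubulin, then HRP secondaries for 45 min. ECL luminol/coumaric acid detection.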
In general terms: In western blotting, separated proteins are transferred to a membrane and probed.
As for `CCC(C)SSc1ncc[nH]1` (stereo unspecified) [PX-12], the result was Active.

In the next data set the test system is CT26. The data set is described as follows: Cytotoxicity against wild type mouse CT26 cells after 72 hrs by crystal violet staining. It is filed as functional. Particulars: CT26, 72 h, read-out: LD50 (the source's name).
Consider `CCC(C)SSc1ncc[nH]1` (stereo unspecified) [PX-12], for which the CC50 was 5.2 µM.
